In ChEMBL document CHEMBL3868585, “Absolute Configuration of Dihydro-β-agarofuran Sesquiterpenes from Maytenus jelskii and Their Potential Antitumor-Promoting Effects” (J Nat Prod, 2016):

What was measured:
Type in all cases: cell-based
Settings in all cases: human gammaherpesvirus 4
[1] = tested on: Raji; assay: Inhibition of TPA-induced EBV-early antigen activation in human Raji cells assessed as cell viability at 1000 molar ratio per TPA after 48 hrs by trypan blue staining method
Summary of the method: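 Raji cells treated 48 h at 37 °C with n-butyric acid (4 mmol), TPA (32 pmol) and test compound in DMSO at 1000 mol ratio/TPA; viability determined by Trypan Blue staining.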

[2] = tested on: Raji; assay: Inhibition of TPA-induced EBV-early antigen activation in human Raji cells after 48 hrs by immunofluorescence method relative to TPA
Summary of the method: (§1)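 Raji cells (EBV genome-carrying, virus nonproducer) grown in RPMI1640 with 10% FBS; 1 × 10^6 cells incubated 48 h at 37 °C in 1 mL medium with n-butyric acid (4 mmol), TPA (32 pmol) in DMSO, and test compound in 5 μL DMSO at 10, 100, 500 or 1000 mol ratio/TPA. EA-positive cells detected by indirect immunofluorescence with NPC patient serum, ≥500 cells counted; triplicates, expressed relative to butyrate+TPA control (100%).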

[3] = tested on: Raji; assay: Inhibition of TPA-induced EBV-early antigen activation in human Raji cells assessed as remaining activity at 100 molar ratio per TPA after 48 hrs by immunofluorescence method relative to TPA; summary of the method: as §1
[4] = tested on: Raji; assay: Inhibition of TPA-induced EBV-early antigen activation in human Raji cells at 1000 molar ratio per TPA after 48 hrs by immunofluorescence method relative to TPA; summary of the method: as §1
[5] = tested on: Raji; assay: Inhibition of TPA-induced EBV-early antigen activation in human Raji cells at 500 molar ratio per TPA after 48 hrs by immunofluorescence method relative to TPA; summary of the method: as §1
[6] = tested on: Raji; assay: Inhibition of TPA-induced EBV-early antigen activation in human Raji cells at 100 molar ratio per TPA after 48 hrs by immunofluorescence method relative to TPA; summary of the method: as §1
[7] = tested on: Raji; assay: Inhibition of TPA-induced EBV-early antigen activation in human Raji cells at 10 molar ratio per TPA after 48 hrs by immunofluorescence method relative to TPA; summary of the method: as §1

SMILES	Cell viability [1] [%]	inhibition [2]	Activity [3] [%]	inhibition [4] [%]	inhibition [5] [%]	inhibition [6] [%]	inhibition [7] [%]
CC(=O)O[C@H]1[C@H](OC(=O)c2ccccc2)C[C@](C)(O)[C@]23OC(C)(C)[C@H](C[C@H](OC(=O)c4ccco4)[C@]12C)[C@H]3OC(=O)c1ccccc1	> 60	Dose-dependent effect					
CC(=O)O[C@@H]1[C@H](O)[C@@H](C)[C@]23OC(C)(C)[C@H](C[C@H](OC(=O)c4ccccc4)[C@]2(C)[C@H]1OC(=O)c1ccccc1)[C@H]3OC(C)=O	> 60	Dose-dependent effect	81				
CC(=O)O[C@@H]1[C@H](OC(C)=O)[C@@H](C)[C@@]23C[C@@H](C[C@H](OC(=O)c4ccccc4)[C@]2(C)[C@H]1OC(=O)c1ccco1)C(C)(C)O3	> 60	Dose-dependent effect					
CC(=O)O[C@H]1[C@H](OC(=O)c2ccccc2)[C@@]2(C)[C@@H](OC(=O)/C=C/c3ccccc3)C[C@]3(O)C[C@]2(OC3(C)C)[C@@](C)(O)[C@H]1OC(C)=O	> 60	Dose-dependent effect					
CC(=O)O[C@H]1[C@@H]2C[C@@]3(OC2(C)C)[C@](C)([C@H]1OC(=O)c1ccccc1)[C@@H](OC(=O)c1ccccc1)[C@H](OC(C)=O)[C@H](OC(C)=O)[C@]3(C)O	> 60	Dose-dependent effect	79.3				
CC(=O)O[C@H]1[C@H](OC(=O)c2ccccc2)C[C@](C)(O)[C@]23OC(C)(C)[C@H](C[C@H](OC(=O)c4ccco4)[C@]12CO)[C@H]3OC(=O)c1ccccc1	> 60	Dose-dependent effect	82.2				
CC(=O)O[C@@H]1[C@H](O)[C@@H](C)[C@]23OC(C)(C)[C@H](C[C@H](OC(=O)/C=C/c4ccccc4)[C@]2(C)[C@H]1OC(=O)c1ccccc1)[C@H]3OC(C)=O	> 60	Dose-dependent effect					
CC1(C)O[C@]23C[C@H]1C[C@H](OC(=O)c1ccccc1)[C@]2(C)[C@@H](OC(=O)c1ccco1)CC[C@]3(C)O	> 60	Dose-dependent effect					
CC(=O)O[C@H]1[C@H](OC(=O)c2ccccc2)[C@@]2(C)[C@@H](OC(=O)/C=C/c3ccccc3)[C@@H](O)[C@@H]3[C@@H](OC(C)=O)[C@]2(OC3(C)C)[C@@](C)(O)[C@H]1OC(C)=O	> 60	Dose-dependent effect	88.6				
CC(=O)O[C@@H]1[C@H](O)[C@@H](C)[C@]23OC(C)(C)[C@H]([C@H](OC(C)=O)[C@H](OC(=O)c4ccccc4)[C@]2(C)[C@H]1OC(=O)c1ccccc1)[C@H]3OC(C)=O	> 60	Dose-dependent effect	79.5				
CC(=O)O[C@@H]1C[C@](C)(O)[C@@]23C[C@@H](C[C@H](OC(=O)/C=C/c4ccccc4)[C@]2(C)[C@H]1OC(=O)c1ccco1)C(C)(C)O3	> 60	Dose-dependent effect					
CC(=O)O[C@H]1[C@H](OC(=O)c2ccccc2)[C@@]2(C)[C@@H](OC(=O)/C=C/c3ccccc3)[C@@H](O)[C@@H]3C[C@]2(OC3(C)C)[C@@](C)(O)[C@H]1OC(C)=O	> 60	Dose-dependent effect					
CC(=O)O[C@@H]1[C@H](O)[C@@H](C)[C@]23OC(C)(C)[C@H]([C@H](OC(C)=O)[C@H](OC(=O)c4ccccc4)[C@]2(C)[C@H]1OC(=O)c1ccoc1)[C@H]3OC(C)=O	> 60	Dose-dependent effect	87				
CC(=O)O[C@@H]1C[C@](C)(O)[C@@]23C[C@@H](C[C@H](OC(=O)c4ccccc4)[C@]2(C)[C@H]1OC(=O)c1ccco1)C(C)(C)O3	> 60	Dose-dependent effect					
CC(=O)O[C@H]1[C@H](OC(=O)c2ccccc2)[C@@]2(C)[C@@H](OC(=O)/C=C/c3ccccc3)C[C@@H]3[C@@H](OC(C)=O)[C@]2(OC3(C)C)[C@@](C)(O)[C@H]1OC(=O)c1cccnc1	> 60	Dose-dependent effect					
CC(=O)O[C@H]1[C@H](OC(=O)c2ccccc2)[C@@]2(C)[C@@H](OC(=O)/C=C/c3ccccc3)[C@@H](O)[C@@H]3[C@@H](O)[C@]2(OC3(C)C)[C@@](C)(O)[C@H]1OC(C)=O	> 60	Dose-dependent effect	85				
CC(=O)O[C@@H]1[C@H](O)[C@@H](C)[C@]23OC(C)(C)[C@H]([C@H](OC(C)=O)[C@H](OC(=O)c4ccccc4)[C@]2(C)[C@H]1OC(=O)c1ccccc1)[C@H]3O	> 60	Dose-dependent effect	76.3	100	69.9	23.7	2.2
CC(=O)O[C@H]1[C@H](OC(=O)c2ccco2)[C@@]2(C)[C@@H](OC(=O)c3ccccc3)C[C@@H]3C[C@]2(OC3(C)C)[C@@](C)(O)[C@H]1OC(C)=O	> 60	Dose-dependent effect					
CC(=O)O[C@@H]1[C@H](O)[C@@H](C)[C@]23OC(C)(C)[C@H](C[C@H](OC(=O)/C=C/c4ccccc4)[C@]2(C)[C@H]1OC(=O)c1ccccc1)[C@H]3O	> 60	Dose-dependent effect					
CC(=O)OC[C@]12[C@@H](OC(=O)c3ccco3)C[C@@H]3[C@@H](OC(=O)c4ccccc4)[C@]1(OC3(C)C)[C@@](C)(O)C[C@@H](OC(C)=O)[C@@H]2OC(C)=O	> 60	Dose-dependent effect	81.9				
